# Sampled rows, rich in hits. Any-hit rate of the full collection: about 2.3%.
# TRPC6 activator – mouse TRPC6 channel activation. HEK293-TRPC6 membrane potential dye fluorescence; active compounds read high. B-score at 10 µM. 310,000 tested, 0.13% active. AID 2550;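 active = B-score of the integrated fluorescence ratio above library mean plus 3 SD, and starting fluorescence ratio within library mean plus 5 SD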;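 also: higher score means more depolarization so channel activation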
# TRPC4 potent – allosteric potentiators of mouse TRPC4 channel; HEK293 TRPC4beta/mu-opioid, DAMGO EC20, Fluo-4 Ca2+ flux; active compounds read high; B-score at 10 µM; 310,000 tested, 0.42% active; Q9QUQ5;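 active = B-score of calcium response area above 5 SD of library B-scores, with initial fluorescence ratio within 5 SD of library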;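 also: B-score of integrated fluorescence ratio over time as area under calcium response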
# Target sequence (Q9QUQ5 whole entry, looked up): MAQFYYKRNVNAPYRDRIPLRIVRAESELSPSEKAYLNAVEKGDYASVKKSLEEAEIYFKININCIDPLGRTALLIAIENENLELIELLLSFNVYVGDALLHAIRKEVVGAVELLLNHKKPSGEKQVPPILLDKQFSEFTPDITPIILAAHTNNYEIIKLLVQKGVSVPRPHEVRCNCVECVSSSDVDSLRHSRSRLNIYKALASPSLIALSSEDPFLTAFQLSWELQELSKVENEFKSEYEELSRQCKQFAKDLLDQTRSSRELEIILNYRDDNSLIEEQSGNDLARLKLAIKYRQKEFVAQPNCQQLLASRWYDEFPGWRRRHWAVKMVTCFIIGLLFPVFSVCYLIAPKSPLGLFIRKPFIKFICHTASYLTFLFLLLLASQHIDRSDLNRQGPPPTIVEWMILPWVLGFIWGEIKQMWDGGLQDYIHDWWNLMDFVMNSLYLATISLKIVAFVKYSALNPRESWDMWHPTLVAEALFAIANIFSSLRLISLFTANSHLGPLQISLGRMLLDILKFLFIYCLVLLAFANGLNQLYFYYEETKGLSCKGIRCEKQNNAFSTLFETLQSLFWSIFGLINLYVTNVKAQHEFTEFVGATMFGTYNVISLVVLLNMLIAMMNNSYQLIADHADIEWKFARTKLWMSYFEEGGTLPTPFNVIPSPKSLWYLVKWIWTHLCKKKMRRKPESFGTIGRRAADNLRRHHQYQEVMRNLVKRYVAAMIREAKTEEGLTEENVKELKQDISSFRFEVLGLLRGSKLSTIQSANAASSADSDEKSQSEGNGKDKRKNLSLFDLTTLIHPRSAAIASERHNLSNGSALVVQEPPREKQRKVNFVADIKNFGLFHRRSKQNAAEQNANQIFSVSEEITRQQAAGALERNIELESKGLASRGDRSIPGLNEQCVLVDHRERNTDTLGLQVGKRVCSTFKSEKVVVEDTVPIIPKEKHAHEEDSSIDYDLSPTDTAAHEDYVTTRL
# TRPC4 block – inhibitors of mouse TRPC4 channel. Q9QUQ5. HEK293 TRPC4beta/mu-opioid, DAMGO-evoked Fluo4 calcium flux; active compounds read low. B-score at 10 µM. 300,000 tested, 0.39% active. AID 2247;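 active = B-score over 3 SD under the library average, no early fluorescence shift, positive overall ratio signal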
#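 Assay system: TRPC4beta/mu-opioid receptor HEK293 cell line; compound dosing: single concentration per test compound; detection: Fluo4 Ca2+ flux fluorescence; evaluation: per-well B score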
# TRPC4 agonist – opens the mouse TRPC4 cation channel. Q9QUQ5. HEK293 TRPC4beta/mu-opioid, Fluo4 calcium fluorescence; active compounds read high. 310,000 tested, 0.49% active. B-score at 10 µM;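 active = B-score above 5 SD of library B-scores, and initial fluorescence ratio not above library mean plus 5 SD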;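 also: positive B-score marks a calcium rise read as TRPC4 activation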
#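 Material: HEK293 stable line with TRPC4beta plus mu-opioid receptor; technique: Fluo4 calcium-sensitive dye fluorescence, kinetic, 1 Hz baseline; timing: Fluo4 dye loading 45 min at room temperature, 110 s recording; controls: assay buffer as low control, maximal DAMGO as high control; read-out: integrated baseline-normalised fluorescence ratio, converted to per-well B score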
# TRPC6 inh – blocks the mouse TRPC6 cation channel | Q61143 | HEK293-TRPC6, membrane potential dye, ACh-evoked depolarization; active compounds read low | B-score at 10 µM | 310,000 tested, 1.1% active;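 active = B-score under library mean minus 3 SD, initial fluorescence not abnormally high, positive integrated signal ratio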;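 also: B-score derived from integrated fluorescence ratio over the kinetic read; more negative B-score means stronger inhibition of depolarization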
# TRPC4 spec 2 – mouse TRPC4 off-target activity of TRPC6 inhibitors, second screen; shares compounds with TRPC6 inh; HEK293 TRPC4/MOR, membrane potential dye fluorescence; channel activated by saturating DAMGO dose; AID 2776; 920 tested, 42% active; inhibition, % at 10 µM;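 active = compounds whose fluorescence signal differed from control wells by over 3 SD, either direction, in both duplicate plates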
# TRPC4 spec – tests whether TRPC6 inhibitors also affect mouse TRPC4; shares compounds with TRPC6 inh; HEK293 TRPC4/mu-opioid, membrane potential fluorescence; activity change, negative = inhibition, % at 10 µM; 920 tested, 61% active; AID 2777;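 active = rise or fall in signal beyond 3 SD of buffer-only wells in both replicate plates, either sign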;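 also: integrated kinetic ratio of fluorescence range over baseline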
# HEK293 MPD ctr 2-1 – second check of TRPC6 inhibitor effects in parental HEK293 cells. shares compounds with TRPC6 inh. parental HEK293 membrane potential dye fluorescence; maximal acetylcholine challenge after compound addition. signal change vs control, % at 10 µM. 920 tested, 31% active. AID 2779;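 active = membrane potential signal moving either way by over 3 SD of the maximum-effect control, in both duplicate plates, meaning non-specific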
# HEK293 MPD ctr-1 – checks TRPC6 inhibitor effects in parental HEK293 cells; parental HEK293 membrane potential dye fluorescence; shares compounds with TRPC6 inh; membrane potential signal change, % at 10 µM; 920 tested, 60% active;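 active = membrane potential signal shifting up or down by more than 3 SD of buffer-only wells, on both duplicate plates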
# HEK293 MPD ctr-2 – parental HEK293 nonspecific activity of TRPC6 modulators. shares compounds with TRPC6 inh. membrane potential dye fluorescence. membrane potential signal change, % at 10 µM. 2,400 tested, 51% active. AID 488924;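 active = membrane potential signal moves up or down beyond 5 SD from buffer-only wells, on both duplicate plates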
# HEK293 MPD ctr 2-2 – second counter-screen for TRPC6 modulators: effect in parental HEK293 cells. 2,400 tested, 14% active. inhibition, % at 10 µM. membrane potential dye fluorescence; after compound, maximal acetylcholine stimulation. shares compounds with TRPC6 inh. AID 488926;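 active = membrane potential signal drops by more than 5 SD from the mean control signal, in both duplicate plates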;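 also: plate controls were acetylcholine ECmax control wells for no effect and buffer only wells for full effect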
# TRPC4/MOR mod – tests whether TRPC6 modulators also affect mouse TRPC4. shares compounds with TRPC6 inh. HEK293 TRPC4/mu-opioid, membrane potential fluorescence. percent change from control (negative = decrease, positive = increase), % at 10 µM. 2,400 tested, 69% active;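 active = membrane potential signal moved up or down beyond 5 SD of buffer control wells, in both duplicate plates, actives on both sides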;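 also: plate controls were assay buffer wells for no effect and DAMGO maximal-effect wells for full effect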
# TRPC4/MOR inh 2 – second selectivity test of TRPC6 modulators against mouse TRPC4; shares compounds with TRPC6 inh; HEK293 TRPC4/mu-opioid, membrane potential dye fluorescence; stimulated with maximal-effect DAMGO; inhibition, % at 10 µM; 2,400 tested, 55% active; AID 488928;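 active = drop in membrane potential signal beyond 5 SD of the control wells in both duplicate plates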;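 also: TRPC4 counter screen for TRPC6 hits run under conditions tuned for TRPC6 not TRPC4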
# TRPC6 block conf – confirmation of mouse TRPC6 inhibitors; shares compounds with TRPC6 inh; HEK293-TRPC6, membrane potential dye, ACh-evoked depolarization; inhibition, % at 10 µM; 3,300 tested, 43% active; AID 488960;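 active = fluorescence ratio falls more than 5 SD below the full-stimulation control mean, in both duplicate runs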;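 also: integrated fluorescence ratio of peak minus minimum over baseline after agonist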
# TRPC6 act confirm – mouse TRPC6 activator confirmation; shares compounds with TRPC6 inh; HEK293-TRPC6 membrane potential dye fluorescence, FDSS; activation, % at 10 µM; 2,800 tested, 11% active; AID 488961;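 active = ratio signal rise beyond 5 SD above unstimulated control wells' mean, seen in both duplicate runs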;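 also: plate controls were buffer EC0 wells for no effect and acetylcholine ECmax response for full effect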
# * hit, by the source's call; i = inactive; x = no result shown.
SMILES,TRPC6 activator,TRPC4 potent,TRPC4 block,TRPC4 agonist,TRPC6 inh,HEK293 MPD ctr-2,HEK293 MPD ctr 2-2,TRPC4/MOR mod,TRPC4/MOR inh 2,TRPC6 block conf,TRPC6 act confirm,others
COc1cccc2cc(C(=O)NCCc3ccccc3)oc12,i,i,i,i,-6.2*,90%*,i,16%*,i,i,x,
c1cc(Nc2ncnc3sc4c(c23)CCC4)ccn1,i,i,i,i,-5.6*,-242%*,67%*,-39%*,38%*,55%*,i,
CCOC(=O)c1ccc(NC(=S)NCc2ccc(F)cc2)cc1,i,i,i,i,i,x,x,x,x,x,x,
CC(=O)NC(=S)NNC(=O)CCc1ccccc1,i,i,i,i,i,x,x,x,x,x,x,
CCOC(=O)c1sc2nc(C)nc(NCc3ccc(F)cc3)c2c1C,i,i,i,i,i,x,x,x,x,x,x,
CCCN1C(=O)c2ccccc2NC1c1ccc(O)c(OCC)c1 (stereo unspecified),i,i,i,i,i,x,x,x,x,x,x,
CCc1ccc(NC(=O)C2CCCN(S(=O)(=O)c3cnc[nH]3)C2)cc1 (stereo unspecified),i,i,i,i,-6.1*,i,i,i,i,i,i,
O=C(/C(N=Nc1cccc([N+](=O)[O-])c1)=C(/O)c1ccc(Br)cc1)C(F)(F)F,i,i,i,i,-8.2*,x,x,x,x,81%*,i,TRPC4 spec 2=75%*;TRPC4 spec=8.5%*;HEK293 MPD ctr 2-1=i;HEK293 MPD ctr-1=5.2%*
S=C1N(c2ccccc2)C(c2ccc(Br)cc2)N2CCCN12 (stereo unspecified),i,i,i,i,-10*,x,x,x,x,68%*,i,TRPC4 spec 2=i;TRPC4 spec=i;HEK293 MPD ctr 2-1=18%*;HEK293 MPD ctr-1=i
COc1cc(C2NC(=O)NC(C)=C2C(=O)OC(C)C)ccc1OC(=O)c1ccco1 (stereo unspecified),i,i,i,i,i,x,x,x,x,x,x,
C=CCn1c(C(C)NC(=O)COC)nc2ccccc21 (stereo unspecified),i,i,i,i,i,x,x,x,x,x,x,
Cc1ccc(-n2c(SCC(N)=O)nnc2-c2ccc(S(=O)(=O)N3CCCCC3)cc2)c(C)c1,i,i,i,i,-6*,i,i,40%*,i,41%*,i,
COc1cccc2sc3ccc(NCCC4CCCN4C)cc3c(=O)c12 (stereo unspecified),i,i,i,i,-6.8*,x,x,x,x,i,x,TRPC4 spec 2=65%*;TRPC4 spec=21%*;HEK293 MPD ctr 2-1=i;HEK293 MPD ctr-1=17%*
